Data: ChEMBL document CHEMBL4689842, “EUbOPEN Chemogenomics Library wave 1” (2021)

System: U2OS
Experiment: Multiplex assay against U2OS
Format: toxicity, cell-based
Details: human
In short: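 Imaging took place on a CQ1 microscope at 37°C and 5% CO2 once compound had been added to live cells stained at seeding with Hoechst33342, BioTracker Green Microtubule Cytoskeleton Dye, MitoTracker Red and Annexin V Alexa Fluor 680. CellPathfinder machine-learning gating classed cells as Hoechst high-intensity objects or normal cells, classed normal cells as having healthy, pyknosed or fragmented nuclei, and classed pyknosed cells as mitotic or apoptotic. Tubulin, mitochondrial-mass and membrane-permeability phenotypes are per cents of the healthy-nucleus cells.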

[1] = 12 h, 1 µM, compound concentration 1 uM, replicate 1
[2] = 12 h, 1 µM, compound concentration 1 uM, replicate 2
[3] = 12 h, 10 µM, compound concentration 10 uM, replicate 1
[4] = 12 h, 10 µM, compound concentration 10 uM, replicate 2
[5] = 24 h, 1 µM, compound concentration 1 uM, replicate 1
[6] = 24 h, 1 µM, compound concentration 1 uM, replicate 2
[7] = 24 h, 10 µM, compound concentration 10 uM, replicate 1
[8] = 24 h, 10 µM, compound concentration 10 uM, replicate 2
[9] = 48 h, 1 µM, compound concentration 1 uM, replicate 1
[10] = 48 h, 1 µM, compound concentration 1 uM, replicate 2
[11] = 48 h, 10 µM, compound concentration 10 uM, replicate 1
[12] = 48 h, 10 µM, compound concentration 10 uM, replicate 2

Oc1cccc(-c2nc(N3CCOCC3)c3oc4ncccc4c3n2)c1 [PI-103]
Population Apoptotic (%) [1]: 73% | Population Fragmented Nuclei (%) [1]: 20% | Population Healthy Nuclei (%) [1]: 67% | Population Hoechst High Intensity Objects (%) [1]: 11% | Population Membrane Permeable-Phenotype (%) [1]: 8% | Population Mitochondria Different-Phenotype (%) [1]: 7% | Population Mitotic Cells (%) [1]: 26% | Population Normal (%) [1]: 88% | Population Pyknosed Nuclei (%) [1]: 12% | Population Tubulin-Different-Phenotype (%) [1]: 14% | Total Cell Count [1]: 224 | Population Apoptotic (%) [2]: 47% | Population Fragmented Nuclei (%) [2]: 10% | Population Healthy Nuclei (%) [2]: 63% | Population Hoechst High Intensity Objects (%) [2]: 5% | Population Membrane Permeable-Phenotype (%) [2]: 2% | Population Mitotic Cells (%) [2]: 52% | Population Normal (%) [2]: 94% | Population Pyknosed Nuclei (%) [2]: 26% | Population Tubulin-Different-Phenotype (%) [2]: 0% | Total Cell Count [2]: 73 | Population Apoptotic (%) [3]: 42% | Population Fragmented Nuclei (%) [3]: 20% | Population Healthy Nuclei (%) [3]: 47% | Population Hoechst High Intensity Objects (%) [3]: 6% | Population Membrane Permeable-Phenotype (%) [3]: 35% | Population Mitochondria Different-Phenotype (%) [3]: 63% | Population Mitotic Cells (%) [3]: 57% | Population Normal (%) [3]: 93% | Population Pyknosed Nuclei (%) [3]: 31% | Population Tubulin-Different-Phenotype (%) [3]: 80% | Total Cell Count [3]: 168 | Population Apoptotic (%) [4]: 36% | Population Fragmented Nuclei (%) [4]: 18% | Population Healthy Nuclei (%) [4]: 39% | Population Hoechst High Intensity Objects (%) [4]: 5% | Population Membrane Permeable-Phenotype (%) [4]: 33% | Population Mitochondria Different-Phenotype (%) [4]: 59% | Population Mitotic Cells (%) [4]: 63% | Population Normal (%) [4]: 94% | Population Pyknosed Nuclei (%) [4]: 41% | Population Tubulin-Different-Phenotype (%) [4]: 83% | Total Cell Count [4]: 69 | Population Apoptotic (%) [5]: 56% | Population Fragmented Nuclei (%) [5]: 21% | Population Healthy Nuclei (%) [5]: 61% | Population Hoechst High Intensity Objects (%) [5]: 8% | Population Membrane Permeable-Phenotype (%) [5]: 7% | Population Mitochondria Different-Phenotype (%) [5]: 4% | Population Mitotic Cells (%) [5]: 43% | Population Normal (%) [5]: 91% | Population Pyknosed Nuclei (%) [5]: 16% | Population Tubulin-Different-Phenotype (%) [5]: 11% | Total Cell Count [5]: 224 | Population Apoptotic (%) [6]: 75% | Population Fragmented Nuclei (%) [6]: 14% | Population Healthy Nuclei (%) [6]: 69% | Population Hoechst High Intensity Objects (%) [6]: 6% | Population Membrane Permeable-Phenotype (%) [6]: 3% | Population Mitochondria Different-Phenotype (%) [6]: 3% | Population Mitotic Cells (%) [6]: 25% | Population Normal (%) [6]: 93% | Population Tubulin-Different-Phenotype (%) [6]: 1% | Total Cell Count [6]: 73 | Population Apoptotic (%) [7]: 54% | Population Fragmented Nuclei (%) [7]: 25% | Population Healthy Nuclei (%) [7]: 40% | Population Hoechst High Intensity Objects (%) [7]: 10% | Population Membrane Permeable-Phenotype (%) [7]: 20% | Population Mitochondria Different-Phenotype (%) [7]: 62% | Population Mitotic Cells (%) [7]: 45% | Population Normal (%) [7]: 89% | Population Pyknosed Nuclei (%) [7]: 34% | Population Tubulin-Different-Phenotype (%) [7]: 74% | Total Cell Count [7]: 196 | Population Apoptotic (%) [8]: 50% | Population Fragmented Nuclei (%) [8]: 28% | Population Healthy Nuclei (%) [8]: 24% | Population Hoechst High Intensity Objects (%) [8]: 4% | Population Membrane Permeable-Phenotype (%) [8]: 44% | Population Mitochondria Different-Phenotype (%) [8]: 75% | Population Mitotic Cells (%) [8]: 49% | Population Normal (%) [8]: 95% | Population Pyknosed Nuclei (%) [8]: 47% | Population Tubulin-Different-Phenotype (%) [8]: 89% | Total Cell Count [8]: 80 | Population Apoptotic (%) [9]: 70% | Population Fragmented Nuclei (%) [9]: 18% | Population Healthy Nuclei (%) [9]: 64% | Population Hoechst High Intensity Objects (%) [9]: 7% | Population Membrane Permeable-Phenotype (%) [9]: 7% | Population Mitochondria Different-Phenotype (%) [9]: 6% | Population Mitotic Cells (%) [9]: 29% | Population Normal (%) [9]: 92% | Population Pyknosed Nuclei (%) [9]: 17% | Population Tubulin-Different-Phenotype (%) [9]: 16% | Total Cell Count [9]: 222 | Population Apoptotic (%) [10]: 63% | Population Fragmented Nuclei (%) [10]: 10% | Population Healthy Nuclei (%) [10]: 75% | Population Hoechst High Intensity Objects (%) [10]: 4% | Population Membrane Permeable-Phenotype (%) [10]: 8% | Population Mitochondria Different-Phenotype (%) [10]: 4% | Population Mitotic Cells (%) [10]: 36% | Population Normal (%) [10]: 95% | Population Pyknosed Nuclei (%) [10]: 13% | Population Tubulin-Different-Phenotype (%) [10]: 8% | Total Cell Count [10]: 72 | Population Apoptotic (%) [11]: 70% | Population Fragmented Nuclei (%) [11]: 35% | Population Healthy Nuclei (%) [11]: 26% | Population Hoechst High Intensity Objects (%) [11]: 15% | Population Membrane Permeable-Phenotype (%) [11]: 37% | Population Mitochondria Different-Phenotype (%) [11]: 48% | Population Mitotic Cells (%) [11]: 29% | Population Normal (%) [11]: 84% | Population Pyknosed Nuclei (%) [11]: 38% | Population Tubulin-Different-Phenotype (%) [11]: 56% | Total Cell Count [11]: 215 | Population Apoptotic (%) [12]: 68% | Population Fragmented Nuclei (%) [12]: 26% | Population Hoechst High Intensity Objects (%) [12]: 12% | Population Membrane Permeable-Phenotype (%) [12]: 85% | Population Mitochondria Different-Phenotype (%) [12]: 77% | Population Mitotic Cells (%) [12]: 31% | Population Normal (%) [12]: 87% | Population Pyknosed Nuclei (%) [12]: 47% | Population Tubulin-Different-Phenotype (%) [12]: 88% | Total Cell Count [12]: 86

Cc1ccc(NC(=O)Nc2cc(C(F)(F)F)ccc2F)cc1Nc1ccc2c(c1)NC(=O)/C2=C\c1ccc[nH]1
Population Apoptotic (%) [1]: 32% | Population Fragmented Nuclei (%) [1]: 15% | Population Healthy Nuclei (%) [1]: 66% | Population Hoechst High Intensity Objects (%) [1]: 2% | Population Membrane Permeable-Phenotype (%) [1]: 87% | Population Mitochondria Different-Phenotype (%) [1]: 7% | Population Mitotic Cells (%) [1]: 68% | Population Normal (%) [1]: 97% | Population Pyknosed Nuclei (%) [1]: 18% | Population Tubulin-Different-Phenotype (%) [1]: 65% | Total Cell Count [1]: 153 | Population Apoptotic (%) [2]: 33% | Population Fragmented Nuclei (%) [2]: 24% | Population Healthy Nuclei (%) [2]: 57% | Population Hoechst High Intensity Objects (%) [2]: 12% | Population Membrane Permeable-Phenotype (%) [2]: 91% | Population Mitochondria Different-Phenotype (%) [2]: 18% | Population Mitotic Cells (%) [2]: 66% | Population Normal (%) [2]: 87% | Population Pyknosed Nuclei (%) [2]: 17% | Population Tubulin-Different-Phenotype (%) [2]: 59% | Total Cell Count [2]: 88 | Population Apoptotic (%) [3]: 22% | Population Fragmented Nuclei (%) [3]: 2% | Population Healthy Nuclei (%) [3]: 91% | Population Hoechst High Intensity Objects (%) [3]: 2% | Population Membrane Permeable-Phenotype (%) [3]: 11% | Population Mitochondria Different-Phenotype (%) [3]: 22% | Population Mitotic Cells (%) [3]: 77% | Population Normal (%) [3]: 97% | Population Pyknosed Nuclei (%) [3]: 6% | Population Tubulin-Different-Phenotype (%) [3]: 27% | Total Cell Count [3]: 204 | Population Apoptotic (%) [4]: 66% | Population Fragmented Nuclei (%) [4]: 8% | Population Healthy Nuclei (%) [4]: 87% | Population Hoechst High Intensity Objects (%) [4]: 11% | Population Membrane Permeable-Phenotype (%) [4]: 5% | Population Mitochondria Different-Phenotype (%) [4]: 29% | Population Mitotic Cells (%) [4]: 33% | Population Normal (%) [4]: 88% | Population Pyknosed Nuclei (%) [4]: 3% | Population Tubulin-Different-Phenotype (%) [4]: 19% | Total Cell Count [4]: 147 | Population Apoptotic (%) [5]: 75% | Population Fragmented Nuclei (%) [5]: 14% | Population Healthy Nuclei (%) [5]: 52% | Population Membrane Permeable-Phenotype (%) [5]: 85% | Population Mitochondria Different-Phenotype (%) [5]: 11% | Population Mitotic Cells (%) [5]: 25% | Population Pyknosed Nuclei (%) [5]: 32% | Population Tubulin-Different-Phenotype (%) [5]: 36% | Total Cell Count [5]: 205 | Population Apoptotic (%) [6]: 76% | Population Fragmented Nuclei (%) [6]: 31% | Population Healthy Nuclei (%) [6]: 44% | Population Hoechst High Intensity Objects (%) [6]: 4% | Population Membrane Permeable-Phenotype (%) [6]: 94% | Population Mitochondria Different-Phenotype (%) [6]: 12% | Population Mitotic Cells (%) [6]: 23% | Population Normal (%) [6]: 95% | Population Pyknosed Nuclei (%) [6]: 23% | Population Tubulin-Different-Phenotype (%) [6]: 53% | Total Cell Count [6]: 118 | Population Apoptotic (%) [7]: 26% | Population Fragmented Nuclei (%) [7]: 2% | Population Healthy Nuclei (%) [7]: 89% | Population Hoechst High Intensity Objects (%) [7]: 1% | Population Membrane Permeable-Phenotype (%) [7]: 8% | Population Mitochondria Different-Phenotype (%) [7]: 22% | Population Mitotic Cells (%) [7]: 73% | Population Normal (%) [7]: 98% | Population Pyknosed Nuclei (%) [7]: 7% | Population Tubulin-Different-Phenotype (%) [7]: 31% | Total Cell Count [7]: 302 | Population Apoptotic (%) [8]: 16% | Population Fragmented Nuclei (%) [8]: 6% | Population Healthy Nuclei (%) [8]: 87% | Population Hoechst High Intensity Objects (%) [8]: 8% | Population Membrane Permeable-Phenotype (%) [8]: 7% | Population Mitochondria Different-Phenotype (%) [8]: 32% | Population Mitotic Cells (%) [8]: 83% | Population Normal (%) [8]: 91% | Population Pyknosed Nuclei (%) [8]: 5% | Population Tubulin-Different-Phenotype (%) [8]: 18% | Total Cell Count [8]: 205
